Published values from different studies.
Protocols differ between the studies behind these lines.
Target: Cyclin-dependent kinase 7 (CDK7, Homo sapiens, UniProt P50613)

SMILES	assay	conditions	remaining binding [%]
CN(CCCC(F)(F)F)c1nccc(-c2cnn3ncccc23)n1	binding	1 µM	87
CC(C)(C)c1ccc(-c2nc(CBr)nn2-c2cccc(O)c2)cc1	cell-free assay, competition with immobilised ligand	10 µM	89
O=C(Nc1cccnn1)N1CC(C/C=C/c2cncc(Oc3ccc(C(F)(F)F)cn3)n2)C1	cell-free assay, competition with immobilised ligand	1 µM	81
CC1CCCN1c1nccc(-c2cnn3ncccc23)n1 (stereo not drawn)	binding	1 µM	100
COC(=O)Nc1nc2ccc(C(=O)c3ccccc3)cc2[nH]1	cell-free assay, competition with immobilised ligand	10 µM	11
CN(C)c1nccc(-c2cnc3ncccn23)n1	binding	1 µM	29
C[C@@H]1CN(c2ccc3ncc(-c4ccc5[nH]nc(C6CC6)c5c4)n3n2)C[C@H](C)O1	binding, competition with immobilised ligand	50 nM	88
COc1cnc(Nc2cccc(S(N)(=O)=O)c2)nc1N1CCN(c2ccccc2)C(=O)C1	binding, competition with immobilised ligand	1 µM	73
CN(C)c1ncc(F)c(-c2cnn3ncccc23)n1	binding	1 µM	78
O=C(c1ccc(Nc2ncc(Cl)c(-c3ccc(Cl)s3)n2)cc1)N1CCC(N2CCCC2)CC1	binding, competition with immobilised ligand	1 µM	0.55
Cc1c(C(=O)O)cc(-c2ccc(C3CCNCC3)cc2)c2ccc(-c3ccc(C(F)(F)F)cc3)cc12	binding, competition with immobilised ligand	1 µM	97
COc1ncc2cc3ccccc3nc2c1C#N	cell-free assay, competition with immobilised ligand	5 µM	100
CN(C)c1ncnc(-c2ccc3nc(Nc4cc(CN5CCN(C(=O)CC(F)(F)F)CC5)ccn4)[nH]c3c2)c1Cl	cell-free assay, competition with immobilised ligand	1 µM	80
N#Cc1ccccc1CSc1nnc2c(n1)[nH]c1ccccc12	binding, competition with immobilised ligand	10 µM	94
O=C(NCCCC1CCCCC1)c1ccc(CNC(=O)c2cnn(-c3ccccc3)c2C(F)(F)F)cc1	cell-free assay, competition with immobilised ligand	0.1 µM	100
O=C(NCCCN1CCOCC1)c1ccc(Nc2nccc(-c3cc4ccccc4s3)n2)cc1	binding, competition with immobilised ligand	1 µM	40
Cn1nc(C(F)(F)F)cc1-c1cnc(N2CCc3cc(S(=O)(=O)Nc4c(F)cc(Cl)cc4F)cc(N4CCCC4=O)c32)nc1	cell-free assay, competition with immobilised ligand	1 µM	75
C[C@@H]1CCN(c2nccc(-c3cnn4ncccc34)n2)C1	binding	1 µM	35
O=C(Nc1c[nH]nc1C(=O)NC1CCNCC1)c1cc(F)cc(F)c1	binding, competition with immobilised ligand	1 µM	5.6
CNC(=O)[C@@H]1CC[C@@H](n2c(-c3ccc4cnccc4c3)nc3ccc(C(=O)NCc4cccc(C(N)=O)c4)cc32)C1	binding, competition with immobilised ligand	1 µM	100
CS(=O)(=O)NCC[C@H](NC(=O)c1cncc2c1cnn2-c1ccc(F)cc1)c1ccnc(S(C)(=O)=O)c1	cell-free assay, competition with immobilised ligand	1 µM	100
N[C@@H]1CCN(c2nccc(-c3cnn4ncccc34)n2)C1	binding	1 µM	21
CCC(=N\O)/C(C)=C/c1ccc(F)cc1	cell-free assay, competition with immobilised ligand	1 µM	60
Cc1cnc(Nc2ccc(C(=O)N3CCC(N4CCCC4)CC3)cc2)nc1-c1cc2ccccc2s1	binding, competition with immobilised ligand	1 µM	2.4
